# TAAR1 agonist = human TAAR1 agonism; activation, % at 3 µM; Q96RJ0; CHO RD-HGA16 TAAR1, Fluo-8 calcium fluorescence; vehicle wells 0%, saturating PEA agonist 100%; AID 624467; 0.99% of 360,000 active;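 active means activation above the mean activation of all test compounds in the run plus 3 SD, cut at about 38% in these data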
#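 Repeats: no replicates (n 1) | Material: CHO-derived RD-HGA16 cells with stable Gα16 and human TAAR1 | Technique: Kinetic Fluo-8 calcium fluorescence | Schedule: 17-24 h seeding, 75 min 37 °C dye, 30 min RT | Evaluation: % activation from peak over basal fluorescence ratio, DMSO-to-PEA scaled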
# TMEM16A inh = blocks the mouse calcium-activated chloride channel TMEM16A. 1.2% of 310,000 active. Q8BHY3. HEK293 TMEM16A/YFP iodide influx fluorescence, ionomycin. normalized B-score (activity score, 25-100; higher = stronger inhibition) at 10 µM;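 active means ratio plate-corrected score three or more library SD toward inhibition, starting fluorescence score within five deviations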;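 further: score derived from kinetic fluorescence span divided by baseline fluorescence per well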
# Target sequence (Q8BHY3 whole entry, looked up): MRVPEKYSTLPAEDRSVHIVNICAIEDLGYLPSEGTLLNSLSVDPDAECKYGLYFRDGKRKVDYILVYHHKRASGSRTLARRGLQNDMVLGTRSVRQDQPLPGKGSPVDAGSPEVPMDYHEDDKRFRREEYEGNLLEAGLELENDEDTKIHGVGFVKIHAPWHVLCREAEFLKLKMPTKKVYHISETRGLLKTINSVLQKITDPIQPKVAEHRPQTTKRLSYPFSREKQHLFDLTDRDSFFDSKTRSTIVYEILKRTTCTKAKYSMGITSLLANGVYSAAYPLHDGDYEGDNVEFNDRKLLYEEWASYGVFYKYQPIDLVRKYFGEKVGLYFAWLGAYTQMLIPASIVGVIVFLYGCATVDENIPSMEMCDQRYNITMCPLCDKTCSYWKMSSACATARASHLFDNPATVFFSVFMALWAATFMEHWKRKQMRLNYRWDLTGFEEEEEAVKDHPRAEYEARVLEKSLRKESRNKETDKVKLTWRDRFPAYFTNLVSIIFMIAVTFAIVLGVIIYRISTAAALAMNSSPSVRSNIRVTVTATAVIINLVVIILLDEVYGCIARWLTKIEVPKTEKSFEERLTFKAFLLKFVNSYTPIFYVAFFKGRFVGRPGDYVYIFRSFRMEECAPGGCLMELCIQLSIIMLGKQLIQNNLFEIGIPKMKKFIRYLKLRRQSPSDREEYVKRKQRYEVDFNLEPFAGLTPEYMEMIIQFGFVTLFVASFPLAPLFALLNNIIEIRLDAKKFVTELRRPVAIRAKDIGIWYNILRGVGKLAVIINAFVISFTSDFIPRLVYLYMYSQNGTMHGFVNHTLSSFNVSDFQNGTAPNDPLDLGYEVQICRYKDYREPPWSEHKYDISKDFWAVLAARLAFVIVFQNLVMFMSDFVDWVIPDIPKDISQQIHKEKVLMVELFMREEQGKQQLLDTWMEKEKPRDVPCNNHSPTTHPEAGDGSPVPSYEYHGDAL
# CRFR2-BP ag = CRF-BP/CRF-R2 complex agonism; HEK293 CRF-R2/CRF-BP, calcium dye fluorescence (FLIPR); percent of saturating CRF peptide response; activation, % at 13.2 µM; 0.46% of 350,000 active; AID 588473;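 active means activation of at least 50%, plus an integration ratio under a set limit after plate pattern correction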;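 further: plate controls were neutral control wells without compound for no effect and CRF at EC100 for full effect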
# TAAR1 antag = antagonists of human TAAR1. CHO RD-HGA16 TAAR1, Fluo-8 calcium fluorescence, antagonist. inhibition, % at 3 µM. Q96RJ0. AID 624466. 1.5% of 360,000 active;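 active means inhibition above a per-plate cutoff, the mean inhibition of test compounds on that plate plus 3 SD, cut at about 49% in these data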;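 further: 0% = DMSO plus EC80 beta-PEA response and 100% = DMSO alone without agonist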
#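 Material: RD-HGA16 CHO cells with stable hTAAR1 and Gα16; Dosing: single nominal final test compound concentration of 3 µM; Schedule: seeding 17-24 h prior, 75-min 37 °C, 30-min RT dye loading; Detection: kinetic Fluo-8 calcium fluorescence measurement; Measure: % inhibition from peak post-agonist over basal fluorescence ratio; Benchmarks: vehicle and agonist controls.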
# TMEM16A act = activators or potentiators of mouse TMEM16A chloride channel. Q8BHY3. HEK293 TMEM16A/YFP-H148Q/I152L, iodide quench fluorescence; hits give low values. B-score at 10 µM. 0.3% of 340,000 active. AID 623877;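 active means fluorescence-ratio B-score plate-corrected deviation score at least 3 library SD below zero, with starting fluorescence score within 5 deviations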;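 further: channel opened by trigger with iodide after compound preincubation; score built on the fluorescence ratio of max minus min over baseline; more negative score means more quench and so TMEM16A activation or potentiation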
# CRFR2-BP antag = CRF-BP/CRF-R2 complex antagonism | HEK293 CRF-R2/CRF-BP, CRF-induced calcium fluorescence | inhibition, % at 11.8 µM | 0.59% of 350,000 active | AID 588475;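 active means inhibition of the ligand-induced calcium signal above about 50% at the single tested concentration, limit read from the data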
# * marks the source's active call; other numbers are inactive results; i = inactive; · = no result given. Compounds with a hit are over-represented: about 3.9% of the library has one in this group of screens.
SMILES,TAAR1 agonist,TMEM16A inh,CRFR2-BP ag,TAAR1 antag,TMEM16A act,CRFR2-BP antag
CCOC(=O)c1c(NC(=O)CSc2nnnn2-c2ccc(OC)cc2)sc(C)c1C,24,25*,1,-15,i,0
COC(=O)c1c(-c2ccc(S(C)(=O)=O)cc2)sc2ccc(OC)cc12,9,·,-1,49*,i,0
CCc1ccc2[nH]c(C(=O)Nc3ccc4c(c3)OCO4)cc2c1,0,i,-5,20,i,69*
COc1ccccc1-c1cc2nc(NCCc3ccc(S(N)(=O)=O)cc3)ccn2n1,4,·,·,56*,·,·
O=C(COC(=O)c1ncc(Cl)c(Cl)c1Cl)NC(=O)c1ccccc1,2,i,-1,4,i,-14
CCOC(=O)c1cc([N+](=O)[O-])sc1NC(=O)c1ccc(S(=O)(=O)N2CC3(C)CC2CC(C)(C)C3)cc1 (stereo not given),6,i,152*,-19,-26*,-129
CCN1/C(=C\C=C(C(C)=O)C(C)=O)Sc2ccccc21,27,i,81*,10,-5.6*,-82
COc1cccc(OC)c1C(=O)Nc1cccc(-c2ccc3nncn3n2)c1,1,i,-1,-6,i,-3
COc1ccccc1C(=O)N1CCN(Cc2ccc3c(c2)OCO3)CC1,8,i,-3,5,-14*,34
Cc1cccc2cc(CN(CC3CCCO3)S(=O)(=O)c3ccccc3)c(=O)[nH]c12 (stereo not given),10,i,-2,49*,i,-17
O=C(Nc1cccc(S(=O)(=O)N2CCCCC2)c1)c1ccc(S(=O)(=O)C(F)F)cc1,11,i,2,53*,i,54*
CCCOC(=O)c1ccc(NC(=O)/C=C/c2cccs2)cc1,8,25*,-1,27,i,-38
Cn1nc(CC(=O)N2CCN(c3ccccc3)CC2)c2ccccc2c1=O,5,i,0,-13,i,2
O=S1(=O)N=C(N/N=C/c2cccs2)c2ccccc21,2,i,2,4,i,-4
COCCNC(=O)Cn1ncc2ccsc2c1=O,1,i,-1,9,-11*,7
COc1cccc(CN2CC(C(=O)NCc3ccc(Cl)s3)CCC2=O)c1 (stereo not given),2,·,1,-7,i,63*
Cn1ccc(C(=O)Nc2cccnc2Cl)n1,1,·,-1,-15,i,-1
COc1ccc(N2CCN(C(=O)c3cc(=O)[nH]c4ccccc34)CC2)cc1,13,i,0,13,i,3
COc1ccc(-c2ncn(CCc3ccccc3OC)c2C(C)C)cc1,15,·,·,-1,·,·
COc1ccnc(Oc2ccc(F)cc2)c1C(=O)N/C=N/OCc1ccc(F)cc1,49*,i,9,19,i,-37
Cc1ccc2nc(/C(C#N)=C/c3ccc(-c4ccccc4C(=O)O)o3)[nH]c2c1,20,i,65*,9,i,-41
CCOc1c(CNCCCSc2nc(C)cc(C)n2)cccc1OC,4,i,-1,-12,i,5
CCC(=O)N(CCCN(C)C)c1nc(-c2cc(OC)ccc2OC)cs1,4,i,-1,-2,i,0
CC(NC(=O)Nc1cccc(Cl)c1)C(c1cccs1)N1CCCC1 (stereo not given),28,i,-3,-13,i,2
Cc1ccc(C)c(/C=N/NC(=S)NCCc2ccccc2)c1,23,100*,-1,4,i,9
SMILES,TAAR1 agonist,TMEM16A inh,CRFR2-BP ag,TAAR1 antag,TMEM16A act,CRFR2-BP antag
CCCC(=O)N1CCN(c2ccc(NC(=O)c3cccs3)cc2Cl)CC1,4,i,0,8,i,-1
N#Cc1c(N)nc2c(c1-c1ccccc1)CCCC2,41*,i,-1,-16,i,-11
CCC(NC(=O)Nc1nnc(C(F)(F)F)s1)(C(F)(F)F)C(F)(F)F,15,100*,48,-5,i,29
Cc1nnc(SCc2nnc(-c3ccccc3Br)o2)s1,2,i,-5,-14,-7.9*,-6
O=C(c1ccc(Cl)cc1)N(Cc1ccc(Br)cc1)N1C(=O)CCC1=O,2,i,-3,-32,i,-9
C[C@H](O)C#Cc1ccc2c(c1)O[C@@H](CN(C)Cc1ccc(-c3ccccc3)cc1)[C@H](C)CN([C@@H](C)CO)S2(=O)=O,6,·,8,51*,·,-22
c1ccc2c(c1)[nH]c1c(N3CCCC3)ncnc12,6,i,-4,17,i,11
CC(C)NC(=O)c1cc(C2CCCCN2C(=O)c2ccccc2)on1 (stereo not given),1,·,·,3,·,·
Cc1ccc(S(=O)(=O)N2CCC(NC(=O)c3cccc(C)c3)CC2)cc1,0,i,-9,-4,-7.1*,12
CCOC(=O)c1ccc(NC(=O)NC2CC3CCC(C2)N3Cc2nnnn2Cc2ccco2)cc1 (stereo not given),15,i,0,1,-47*,-10
CC(=O)C1=C(C)N(Cc2ccc(F)cc2)C(=S)NC1c1cccc(Br)c1 (stereo not given),0,·,·,44,·,·
N#Cc1c(Cl)nc2c(c1C#N)CCCC2,0,i,-2,-15,i,107*
O=C(Nc1ccccc1)n1ccc(-c2ccc(-n3ccnc3)cc2)n1,25,i,·,3,·,·
COc1ccc(/C=C/C(=O)N2CCCc3ccccc32)cc1,9,i,1,12,i,-20
COC(=O)c1c(NC(=O)CN2CCC3(O)CCCCC3C2c2ccccc2OC)sc(C)c1C (stereo not given),0,i,53*,-13,i,-80
OC(COc1ccc(Br)cc1)CN1CCC(Cc2ccccc2)CC1 (stereo not given),42*,i,2,-12,i,-36
CC(C)(C)n1nnnc1C(c1cccnc1)N1CCN(c2ccccc2)CC1 (stereo not given),3,i,-1,-24,i,7
CC1=NOC(=O)/C1=C\c1ccc(-c2cc(Cl)ccc2Cl)o1,10,i,116*,11,-5.4*,-79
CN(C(=O)COC(=O)CSc1cc(Cl)ccc1Cl)c1c(N)n(Cc2ccccc2)c(=O)[nH]c1=O,5,i,1,-15,i,4
